Measured values from ChEMBL document CHEMBL3414425, “Synthesis and biological evaluation of new imidazo[2,1-b][1,3,4]thiadiazole-benzimidazole derivatives” (Eur J Med Chem, 2015).
In brackets after ≈: the same amount, converted by molar mass. Activity calls are given as the source filed them. The rule behind the calls is not given here.

Tests used:
[1] = test system: Mycobacterium tuberculosis; assay: Antitubercular activity against Mycobacterium tuberculosis H37Rv ATCC 27294/XDR-TB incubated for 28 days by agar dilution method; assay type: functional; details: 672 h
Outline: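 Agar dilution: two-fold dilutions in Middlebrook 7H11 agar with OADC. Inoculum from fresh 7H11/OADC slants adjusted to 1 mg/mL wet weight in 0.05% Tween 80 saline, diluted 10^-2 (~10⁷ cfu/mL); 5 µL spotted per tube. Incubated 37 °C; MIC, lowest concentration fully inhibiting growth, read after 28 days, in triplicate.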

Escherichia coli [2] = assay: Antibacterial activity against Escherichia coli at 1 mg/ml incubated for 18 hrs by well plate technique; assay type: functional; details: for zone of inhibition at 1000 µg/mL: read-out: DIZ
Outline: (§1)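 Bacteria kept on nutrient agar at 37 °C, grown statically in nutrient broth (start ~10-100 cfu/mL) at 37 °C for 18-24 h. Suspensions diluted in saline and spread on nutrient agar, then wells cut with a cork borer. Compound in DMSO at 1 or 0.5 mg/mL added to wells, 37 °C, 18 h. Inhibition zone diameter measured minus DMSO value; triplicate; streptomycin standard.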

Escherichia coli [3] = assay: Antibacterial activity against Escherichia coli at 0.5 mg/ml incubated for 18 hrs by well plate technique; assay type: functional; details: for zone of inhibition at 500 µg/mL: read-out: DIZ; outline: as §1
Staphylococcus aureus [4] = assay: Antibacterial activity against Staphylococcus aureus at 1 mg/ml incubated for 18 hrs by well plate technique; assay type: functional; details: for zone of inhibition at 1000 µg/mL: read-out: DIZ; outline: as §1
Staphylococcus aureus [5] = assay: Antibacterial activity against Staphylococcus aureus at 0.5 mg/ml incubated for 18 hrs by well plate technique; assay type: functional; details: for zone of inhibition at 500 µg/mL: read-out: DIZ; outline: as §1
Pseudomonas aeruginosa [6] = assay: Antibacterial activity against Pseudomonas aeruginosa at 1 mg/ml incubated for 18 hrs by well plate technique; assay type: functional; details: for zone of inhibition at 1000 µg/mL: read-out: DIZ; outline: as §1
Pseudomonas aeruginosa [7] = assay: Antibacterial activity against Pseudomonas aeruginosa at 0.5 mg/ml incubated for 18 hrs by well plate technique; assay type: functional; details: for zone of inhibition at 500 µg/mL: read-out: DIZ; outline: as §1
Salmonella typhi [8] = assay: Antibacterial activity against Salmonella typhi at 1 mg/ml incubated for 18 hrs by well plate technique; assay type: functional, Salmonella enterica subsp. enterica serovar Typhi; details: for zone of inhibition at 1000 µg/mL: Salmonella enterica, read-out: DIZ; for diameter of the inhibition zone (DIZ): Salmonella enterica subsp. enterica serovar Typhi
Outline: (§2)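 Well diffusion on nutrient agar; strains kept on nutrient agar at 37 °C, grown statically in nutrient broth 18-24 h at 37 °C, diluted in saline, 0.1 ml spread per plate. Compounds in DMSO at 1 and 0.5 mg/mL added to cork-bored wells; 18 h at 37 °C. Inhibition zone diameter measured, DMSO value subtracted; triplicate; streptomycin reference.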

Salmonella typhi [9] = assay: Antibacterial activity against Salmonella typhi at 0.5 mg/ml incubated for 18 hrs by well plate technique; assay type: functional, Salmonella enterica subsp. enterica serovar Typhi; details: for zone of inhibition at 500 µg/mL: Salmonella enterica, read-out: DIZ; for diameter of the inhibition zone (DIZ): Salmonella enterica subsp. enterica serovar Typhi; outline: as §2
Aspergillus flavus [10] = assay: Antifungal activity against Aspergillus flavus at 1 mg/ml incubated for 3 days; assay type: functional; details: for zone of inhibition at 1000 µg/mL: 72 h, read-out: IZ
Outline: (§3)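 Well plate method on potato dextrose agar. Fungal stock suspended in distilled water with Tween 80 and swabbed over plates. Samples in DMSO at 1 and 0.5 mg/mL added to wells, incubated 25 °C for 3 days, then scored for inhibition zones; fluconazole standard.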

Aspergillus flavus [11] = assay: Antifungal activity against Aspergillus flavus at 0.5 mg/ml incubated for 3 days; assay type: functional; details: for zone of inhibition at 500 µg/mL: 72 h, read-out: IZ; outline: as §3
[12] = test system: Chrysosporium keratinophilum; assay: Antifungal activity against Chrysosporium keratinophilum at 1 mg/ml incubated for 3 days; assay type: functional; details: for zone of inhibition at 1000 µg/mL: 72 h, read-out: IZ; outline: as §3
[13] = test system: Chrysosporium keratinophilum; assay: Antifungal activity against Chrysosporium keratinophilum at 0.5 mg/ml incubated for 3 days; assay type: functional; details: for zone of inhibition at 500 µg/mL: 72 h, read-out: IZ; outline: as §3
Candida albicans [14] = assay: Antifungal activity against Candida albicans at 1 mg/ml incubated for 3 days; assay type: functional; details: for zone of inhibition at 1000 µg/mL: 72 h, read-out: IZ; outline: as §3
Candida albicans [15] = assay: Antifungal activity against Candida albicans at 0.5 mg/ml incubated for 3 days; assay type: functional; details: for zone of inhibition at 500 µg/mL: 72 h, read-out: IZ; outline: as §3
[16] = Antioxidant activity assessed as DPPH radical scavenging activity incubated for 10 mins by UV-visible spectrometry; assay type: physicochemical
Outline: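 DPPH free-radical scavenging; absorbance read at 517 nm against a methanol blank. % scavenging = (A control − A sample)/A control × 100.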

Row | SMILES | MIC [1] [µg/mL] | zone of inhibition at 1000 µg/mL (Escherichia coli [2]) [mm] | zone of inhibition at 500 µg/mL (Escherichia coli [3]) [mm] | zone of inhibition at 1000 µg/mL (Staphylococcus aureus [4]) [mm] | zone of inhibition at 500 µg/mL (Staphylococcus aureus [5]) [mm] | zone of inhibition at 1000 µg/mL (Pseudomonas aeruginosa [6]) [mm] | zone of inhibition at 500 µg/mL (Pseudomonas aeruginosa [7]) [mm] | zone of inhibition at 1000 µg/mL (Salmonella typhi [8]) [mm] | zone of inhibition at 500 µg/mL (Salmonella typhi [9]) [mm] | inhibition zone (IZ) (Aspergillus flavus [10]) | inhibition zone (IZ) (Aspergillus flavus [11]) | inhibition zone (IZ) [12] | inhibition zone (IZ) [13] | inhibition zone (IZ) (Candida albicans [15]) | inhibition (INH) [16] [%] | zone of inhibition at 1000 µg/mL (Aspergillus flavus [10]) [mm] | zone of inhibition at 500 µg/mL (Aspergillus flavus [11]) [mm] | zone of inhibition at 1000 µg/mL [12] [mm] | zone of inhibition at 500 µg/mL [13] [mm] | zone of inhibition at 1000 µg/mL (Candida albicans [14]) [mm] | further results
1 | Cc1nn2c(-c3nc4cc([N+](=O)[O-])ccc4[nH]3)c(-c3ccc(Cl)cc3)nc2s1 | 50 (≈ 122 µM) | 6 | 4 | 9 | 7 | 8 | 5 | 6 | 4 | inactive | inactive | inactive | inactive | inactive | 29.8 |  |  |  |  |  | inhibition zone (IZ) (Candida albicans [14]): inactive
2 | COc1ccc(-c2nc3sc(-c4ccc(Cl)cc4)nn3c2-c2nc3ccccc3[nH]2)cc1 | 12.5 (≈ 27.3 µM) | 3 | 1 | 3 | 2 | 2 | 1 | 3 | 1 | inactive | inactive | inactive | inactive | inactive | 20.9 |  |  |  |  |  | inhibition zone (IZ) (Candida albicans [14]): inactive
3 | Cc1nn2c(-c3nc4ccccc4[nH]3)c(-c3ccc(Cl)cc3)nc2s1 | 25 (≈ 68.3 µM) | 4 | 3 | 4 | 3 | 5 | 3 | 3 | 1 |  |  |  |  |  | 28.8 | 6 | 5 | 7 | 6 | 6 | zone of inhibition at 500 µg/mL (Candida albicans [15]): 4 mm
4 | CN[C@@H]1[C@H](O[C@H]2[C@H](O[C@H]3[C@H](O)[C@@H](O)[C@H](N=C(N)N)[C@@H](O)[C@@H]3N=C(N)N)O[C@@H](C)[C@]2(O)C=O)O[C@@H](CO)[C@H](O)[C@H]1O [STREPTOMYCIN] |  | 18.6 | 14.3 | 16.8 | 12.5 | 16.7 | 13.6 | 17.2 | 15.7 |  |  |  |  |  |  |  |  |  |  |  | 
5 | Cc1ccc(-c2nc3sc(-c4ccc(Cl)cc4)nn3c2-c2nc3cc(Cl)ccc3[nH]2)cc1 | 25 (≈ 52.5 µM) | 4 | 2 | 3 | 3 | 4 | 3 | 3 | 2 |  |  |  |  |  | 31.9 | 3 | 2 | 3 | 2 | 4 | zone of inhibition at 500 µg/mL (Candida albicans [15]): 3 mm
6 | Cc1nn2c(-c3nc4cc([N+](=O)[O-])ccc4[nH]3)c(-c3ccc(F)cc3)nc2s1 | 50 (≈ 127 µM) | 4 | 2 | 3 | 2 | 1 | 3 | 2 | 1 | inactive | inactive | inactive | inactive | inactive | 25.9 |  |  |  |  |  | inhibition zone (IZ) (Candida albicans [14]): inactive
7 | COc1ccc(-c2nc3sc(C)nn3c2-c2nc3cc([N+](=O)[O-])ccc3[nH]2)cc1 | 12.5 (≈ 30.8 µM) |  |  |  |  |  |  |  |  |  |  |  |  |  | 22.6 | 2 | 1 | 3 | 2 | 2 | diameter of the inhibition zone (DIZ) (Escherichia coli [2]): inactive; diameter of the inhibition zone (DIZ) (Escherichia coli [3]): inactive; diameter of the inhibition zone (DIZ) (Staphylococcus aureus [4]): inactive; diameter of the inhibition zone (DIZ) (Staphylococcus aureus [5]): inactive; diameter of the inhibition zone (DIZ) (Pseudomonas aeruginosa [6]): inactive; diameter of the inhibition zone (DIZ) (Pseudomonas aeruginosa [7]): inactive; diameter of the inhibition zone (DIZ) (Salmonella typhi [8]): inactive; diameter of the inhibition zone (DIZ) (Salmonella typhi [9]): inactive; zone of inhibition at 500 µg/mL (Candida albicans [15]): 1 mm
8 | COc1ccc(-c2nc3sc(-c4ccccc4)nn3c2-c2nc3cc([N+](=O)[O-])ccc3[nH]2)cc1 | 50 (≈ 107 µM) | 4 | 3 | 4 | 2 | 5 | 3 | 6 | 3 |  |  |  |  | inactive | 23.4 | 3 | 1 | 4 | 2 | 3 | 
9 | COc1ccc(-c2nc3sc(-c4ccc(C)cc4)nn3c2-c2nc3cc([N+](=O)[O-])ccc3[nH]2)cc1 | 12.5 (≈ 25.9 µM) |  |  |  |  |  |  |  |  | inactive | inactive | inactive | inactive | inactive | 25.1 |  |  |  |  |  | diameter of the inhibition zone (DIZ) (Escherichia coli [2]): inactive; diameter of the inhibition zone (DIZ) (Escherichia coli [3]): inactive; diameter of the inhibition zone (DIZ) (Staphylococcus aureus [4]): inactive; diameter of the inhibition zone (DIZ) (Staphylococcus aureus [5]): inactive; diameter of the inhibition zone (DIZ) (Pseudomonas aeruginosa [6]): inactive; diameter of the inhibition zone (DIZ) (Pseudomonas aeruginosa [7]): inactive; diameter of the inhibition zone (DIZ) (Salmonella typhi [8]): inactive; diameter of the inhibition zone (DIZ) (Salmonella typhi [9]): inactive; inhibition zone (IZ) (Candida albicans [14]): inactive
10 | CC[C@@H](CO)NCCN[C@@H](CC)CO [ETHAMBUTOL] | 3.13 (≈ 15.3 µM) |  |  |  |  |  |  |  |  |  |  |  |  |  |  |  |  |  |  |  | 
11 | NC(=O)c1cnccn1 [PYRAZINAMIDE] | 50 (≈ 406 µM) |  |  |  |  |  |  |  |  |  |  |  |  |  |  |  |  |  |  |  | 
12 | OC(Cn1cncn1)(Cn1cncn1)c1ccc(F)cc1F [FLUCONAZOLE] |  |  |  |  |  |  |  |  |  |  |  |  |  |  |  | 14 | 10 | 16 | 14 | 23 | zone of inhibition at 500 µg/mL (Candida albicans [15]): 20 mm
13 | Cc1ccc(-c2nn3c(-c4nc5cc([N+](=O)[O-])ccc5[nH]4)c(-c4ccc(Cl)cc4)nc3s2)cc1 | 12.5 (≈ 25.7 µM) |  |  |  |  |  |  |  |  | inactive | inactive | inactive | inactive | inactive | 21.8 |  |  |  |  |  | diameter of the inhibition zone (DIZ) (Escherichia coli [2]): inactive; diameter of the inhibition zone (DIZ) (Escherichia coli [3]): inactive; diameter of the inhibition zone (DIZ) (Staphylococcus aureus [4]): inactive; diameter of the inhibition zone (DIZ) (Staphylococcus aureus [5]): inactive; diameter of the inhibition zone (DIZ) (Pseudomonas aeruginosa [6]): inactive; diameter of the inhibition zone (DIZ) (Pseudomonas aeruginosa [7]): inactive; diameter of the inhibition zone (DIZ) (Salmonella typhi [8]): inactive; diameter of the inhibition zone (DIZ) (Salmonella typhi [9]): inactive; inhibition zone (IZ) (Candida albicans [14]): inactive
14 | COc1ccc(-c2nc3sc(-c4ccc(F)cc4)nn3c2-c2nc3cc(Cl)ccc3[nH]2)cc1 | 50 (≈ 105 µM) | 5 | 1 | 4 | 1 | 2 | 1 | 3 | 0 |  |  |  |  |  | 38.6 | 4 | 2 | 4 | 1 | 5 | zone of inhibition at 500 µg/mL (Candida albicans [15]): 2 mm
15 | Cc1cc(C(C)(C)C)c(O)c(C(C)(C)C)c1 [BUTYLATED HYDROXYTOLUENE] |  |  |  |  |  |  |  |  |  |  |  |  |  |  | 88.6 |  |  |  |  |  | 
16 | NNC(=O)c1ccncc1 [ISONIAZID] | 0.1 (≈ 0.729 µM) |  |  |  |  |  |  |  |  |  |  |  |  |  |  |  |  |  |  |  | 
